This note sets out measurements from ChEMBL document CHEMBL4673173, “Cyrene(TM) is a green alternative to DMSO as a solvent for antibacterial drug discovery against ESKAPE pathogens” (RSC Med Chem, 2020).

SMILES strings stand for the structures. In brackets after ≈: the same amount, converted by molar mass. Counter-ions that a name gives are not always drawn. Activity calls are given as the source filed them. No cut-off for these calls is given here. Bridge positions count the residues as written; N and C are the ends. Square brackets hold non-standard residues; d marks the D form. Peptide text beside a SMILES is read from it. * marks the point of attachment. X1 = CC[C@H](C)CCCCC(=O)*; Dab = NCC[C@H](N)C(=O)O

In test [1] the test system is Klebsiella pneumoniae. The test can be described thus: Antibacterial activity against Klebsiella pneumoniae ATCC 700603 by broth microdilution method. Format: functional. The method, boiled down:
(§1)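 Antibiotics were dissolved as stock solutions in either DMSO or Cyrene™, neat or mixed with water, at 5–10 mM (stock). Each drug was tested in parallel with both vehicles. Growth inhibition was read as MIC80 […]. NA means no activity at the highest concentration tested.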
A general note: Broth dilution looks for growth in wells or tubes with falling amounts of substance.

Test [2] has as its system Escherichia coli. The test can be described thus: Antibacterial activity against Escherichia coli ATCC 25922 by broth microdilution method. It counts as functional. The method, boiled down:
as §1

Test [3] relates to Enterococcus faecalis. The test can be described thus: Antibacterial activity against Enterococcus faecalis ATCC 51299 by broth microdilution method. It counts as functional. The method, boiled down: as §1
Test [4] relates to Pseudomonas aeruginosa. The test can be described thus: Antibacterial activity against Pseudomonas aeruginosa […] by broth microdilution method. It counts as functional. A digest of the protocol:
as §1

In test [5] the test system is Acinetobacter baumannii. The experiment in a line: Antibacterial activity against Acinetobacter baumannii ATCC 19606 by broth microdilution method. It counts as functional, ATCC 19606 = CIP 70.34 = JCM 6841. The method, boiled down:
as §1

In test [6] the test system is Staphylococcus aureus. The test can be described thus: Antibacterial activity against Staphylococcus aureus ATCC 43300 by broth microdilution method. Format: functional. A digest of the protocol: as §1
Test [7] concerns Enterococcus faecalis. The conditions noted are these: ATCC 51299.
The test system of test [8] is Escherichia coli. The experiment in a line: Antibacterial activity against Escherichia coli ATCC 25922 using cyrene as solvent by broth microdilution method. It counts as functional.
Test [9] deals with Pseudomonas aeruginosa. The experiment in a line: Antibacterial activity against Pseudomonas aeruginosa ATCC 27893 using DMSO as solvent by broth microdilution method. It counts as functional.
The subject of test [10] is Enterococcus faecalis. The conditions noted are these: ATCC 51299. This is another data set of the same source.
In test [11] the test system is Klebsiella pneumoniae. The experiment in a line: Antibacterial activity against Klebsiella pneumoniae ATCC 700603 using cyrene as solvent by broth microdilution method. Format: functional.
The test system of test [12] is Klebsiella pneumoniae. The test can be described thus: Antibacterial activity against Klebsiella pneumoniae ATCC 700603 using DMSO as solvent by broth microdilution method. Format: functional.
In test [13] the test system is Acinetobacter baumannii. The experiment in a line: Antibacterial activity against Acinetobacter baumannii ATCC 19606 using DMSO as solvent by broth microdilution method. Format: functional. The following applies: ATCC 19606 = CIP 70.34 = JCM 6841.
The subject of test [14] is Acinetobacter baumannii. The test can be described thus: Antibacterial activity against Acinetobacter baumannii ATCC 19606 using cyrene as solvent by broth microdilution method. It counts as functional. The following applies: ATCC 19606 = CIP 70.34 = JCM 6841.
In test [15] the test system is Staphylococcus aureus. The conditions noted are these: ATCC 43300.
Test [16] deals with Staphylococcus aureus. The following applies: ATCC 43300. The source holds these as a separate data set.
The subject of test [17] is Escherichia coli. The experiment in a line: Antibacterial activity against Escherichia coli ATCC 25922 using DMSO as solvent by broth microdilution method. It counts as functional.
Test [18] deals with Pseudomonas aeruginosa. The experiment in a line: Antibacterial activity against Pseudomonas aeruginosa ATCC 27893 using cyrene as solvent by broth microdilution method. It counts as functional.
Test [19] has as its system Staphylococcus aureus. The experiment in a line: microbe, parasite or virus in culture. Format: functional. The following applies: ATCC 43300.
The subject of test [20] is Enterococcus faecalis. The test can be described thus: microbe, parasite or virus in culture. It counts as functional. The conditions noted are these: ATCC 51299.
The test system of test [21] is Staphylococcus aureus. The test can be described thus: microbe, parasite or virus in culture. Format: functional. The following applies: ATCC 43300. The source holds these as a separate data set.
The subject of test [22] is Enterococcus faecalis. The experiment in a line: microbe, parasite or virus in culture. Format: functional. The conditions noted are these: ATCC 51299. This is another data set of the same source.
For test [23], the system named is Klebsiella pneumoniae. The following applies: 700603.
Test [24] deals with Acinetobacter baumannii. The following applies: ATCC 19606 = CIP 70.34 = JCM 6841.
Test [25] relates to Pseudomonas aeruginosa. The conditions noted are these: ATCC 27893.
Test [26] has as its system Pseudomonas aeruginosa. The following applies: ATCC 27893. The source holds these as a separate data set.
Test [27] has as its system Escherichia coli. The conditions noted are these: ATCC 25922.
Test [28] relates to Acinetobacter baumannii. The following applies: ATCC 19606 = CIP 70.34 = JCM 6841. The source holds these as a separate data set.
Test [29] relates to Klebsiella pneumoniae. The conditions noted are these: 700603. This is another data set of the same source.
The subject of test [30] is Escherichia coli. The conditions noted are these: ATCC 25922. This is another data set of the same source.

Turning to `O=C1CC[C@H]2CO[C@@H]1O2`, the MIC80 against Klebsiella pneumoniae [1] was 8 %v/v; in the test with Escherichia coli [2], 5 %v/v; with Enterococcus faecalis [3], 4 %v/v; in the test on Pseudomonas aeruginosa [4] it was 8 %v/v; against Acinetobacter baumannii [5], 8 %v/v; in the test with Staphylococcus aureus [6], 8 %v/v.
Regarding `CC[C@H](C)CCCCC(=O)N[C@@H](CCN)C(=O)N[C@H](C(=O)N[C@@H](CCN)C(=O)N[C@H]1CCNC(=O)[C@H]([C@@H](C)O)NC(=O)[C@H](CCN)NC(=O)[C@H](CCN)NC(=O)[C@H](CC(C)C)NC(=O)[C@@H](Cc2ccccc2)NC(=O)[C@H](CCN)NC1=O)[C@@H](C)O` (X1-[Dab]T[Dab][Dab][Dab][dF]L[Dab][Dab]T; lactam 4-C), the MIC80 result with Enterococcus faecalis [7], with Enterococcus faecalis [10], in the test with Staphylococcus aureus [15] and with Staphylococcus aureus [16] was “inactive” throughout. Also, the MIC80 with Escherichia coli [8] was determined as 1.6 µM (≈ 1.93 µg/mL); against Pseudomonas aeruginosa [9] it was 3.1 µM (≈ 3.73 µg/mL); against Klebsiella pneumoniae [11], 1.6 µM (≈ 1.93 µg/mL); in the test with Klebsiella pneumoniae [12] it was 1.6 µM (≈ 1.93 µg/mL); with Acinetobacter baumannii [13], 1.6 µM (≈ 1.93 µg/mL); with Acinetobacter baumannii [14], 1.6 µM (≈ 1.93 µg/mL). The MIC80 with Escherichia coli [17] came out at 1.6 µM (≈ 1.93 µg/mL); against Pseudomonas aeruginosa [18], 3.1 µM (≈ 3.73 µg/mL).
As to `O=C(O)c1cn(C2CC2)c2cc(N3CCNCC3)c(F)cc2c1=O` [CIPROFLOXACIN HYDROCHLORIDE], the MIC80 came out at 0.39 µM with Pseudomonas aeruginosa [9]; 0.39 µM in the test with Klebsiella pneumoniae [11]; 0.39 µM against Klebsiella pneumoniae [12]; 1.6 µM with Acinetobacter baumannii [13]; 1.6 µM in the test with Acinetobacter baumannii [14]; 1.6 µM in the test with Staphylococcus aureus [19]. Further, the MIC80 in the test with Enterococcus faecalis [20] amounted to 0.39 µM; against Staphylococcus aureus [21] it was 1.6 µM; against Pseudomonas aeruginosa [18], 0.39 µM; against Enterococcus faecalis [22], 0.39 µM.
Turning to `C[S+](C)[O-]` [DIMETHYL SULFOXIDE], the MIC80 was 16 %v/v with Klebsiella pneumoniae [1]; 10 %v/v in the test on Escherichia coli [2]; 8 %v/v against Enterococcus faecalis [3]; 16 %v/v in the test on Pseudomonas aeruginosa [4]; 16 %v/v with Acinetobacter baumannii [5]; 16 %v/v against Staphylococcus aureus [6].
With `C[C@H]1COc2c(N3CCN(C)CC3)c(F)cc3c(=O)c(C(=O)O)cn1c23` [LEVOFLOXACIN], the MIC80 was 0.019 µM (≈ 0.00687 µg/mL) with Escherichia coli [8]; 1.6 µM (≈ 0.578 µg/mL) in the test on Pseudomonas aeruginosa [9]; 0.78 µM (≈ 0.282 µg/mL) in the test on Klebsiella pneumoniae [11]; 0.78 µM (≈ 0.282 µg/mL) against Klebsiella pneumoniae [12]; 0.39 µM (≈ 0.141 µg/mL) against Acinetobacter baumannii [13]; 0.39 µM (≈ 0.141 µg/mL) against Acinetobacter baumannii [14]. Besides, the MIC80 with Staphylococcus aureus [19] was determined as 0.78 µM (≈ 0.282 µg/mL); with Escherichia coli [17], 0.019 µM (≈ 0.00687 µg/mL); against Enterococcus faecalis [20] it was 0.19 µM (≈ 0.0687 µg/mL); against Staphylococcus aureus [21] it was 0.78 µM (≈ 0.282 µg/mL); with Pseudomonas aeruginosa [18], 1.6 µM (≈ 0.578 µg/mL); with Enterococcus faecalis [22], 0.39 µM (≈ 0.141 µg/mL).
Consider `CC1(C)S[C@@H]2[C@H](NC(=O)Cc3ccccc3)C(=O)N2[C@H]1C(=O)O` [PENICILLIN G SODIUM], for which the MIC80 result with Klebsiella pneumoniae [23], in the test on Enterococcus faecalis [7], in the test with Acinetobacter baumannii [24], in the test on Enterococcus faecalis [10], in the test on Pseudomonas aeruginosa [25] and in the test with Pseudomonas aeruginosa [26] was “inactive” each time. Also, the MIC80 entry in the test on Escherichia coli [27], with Acinetobacter baumannii [28], in the test on Klebsiella pneumoniae [29] and in the test with Escherichia coli [30] was “inactive” each time. Also, the MIC80 with Staphylococcus aureus [19] and in the test with Staphylococcus aureus [21] was 34 µM each time.
Consider `CN(C)[C@@H]1C(O)=C(C(N)=O)C(=O)[C@@]2(O)C(O)=C3C(=O)c4c(O)cccc4[C@@](C)(O)[C@H]3C[C@@H]12` [TETRACYCLINE], for which the MIC80 entry in the test on Klebsiella pneumoniae [23], in the test on Enterococcus faecalis [7], with Enterococcus faecalis [10] and in the test on Klebsiella pneumoniae [29] was “inactive” throughout. Further, the MIC80 in the test on Escherichia coli [8] is 3.13 µM (≈ 1.39 µg/mL); in the test on Pseudomonas aeruginosa [9], 25 µM (≈ 11.1 µg/mL); with Acinetobacter baumannii [13] it was 25 µM (≈ 11.1 µg/mL); with Acinetobacter baumannii [14] it was 12.5 µM (≈ 5.56 µg/mL); in the test on Staphylococcus aureus [19] it was 0.78 µM (≈ 0.347 µg/mL); against Escherichia coli [17], 3.13 µM (≈ 1.39 µg/mL). Besides, the MIC80 is 0.78 µM (≈ 0.347 µg/mL) against Staphylococcus aureus [21] and 25 µM (≈ 11.1 µg/mL) in the test with Pseudomonas aeruginosa [18].
Regarding `NC[C@H]1O[C@H](O[C@H]2[C@H](O)[C@@H](O[C@H]3O[C@H](CO)[C@@H](O)[C@H](N)[C@H]3O)[C@H](N)C[C@@H]2N)[C@H](N)C[C@@H]1O` [TOBRAMYCIN], the MIC80 entry in the test on Enterococcus faecalis [7], with Enterococcus faecalis [10], in the test on Staphylococcus aureus [15] and in the test with Staphylococcus aureus [16] was “inactive” each time. For the same molecule, the MIC80 amounted to 0.78 µM (≈ 0.365 µg/mL) with Escherichia coli [8]; 1.6 µM (≈ 0.748 µg/mL) against Pseudomonas aeruginosa [9]; 13 µM (≈ 6.08 µg/mL) against Klebsiella pneumoniae [11]; 13 µM (≈ 6.08 µg/mL) with Klebsiella pneumoniae [12]; 3.1 µM (≈ 1.45 µg/mL) against Acinetobacter baumannii [13]; 3.1 µM (≈ 1.45 µg/mL) in the test on Acinetobacter baumannii [14]. In addition, the MIC80 against Escherichia coli [17] worked out at 0.78 µM (≈ 0.365 µg/mL); with Pseudomonas aeruginosa [18], 1.6 µM (≈ 0.748 µg/mL).
With `CN[C@H](CC(C)C)C(=O)N[C@H]1C(=O)N[C@@H](CC(N)=O)C(=O)N[C@H]2C(=O)N[C@H]3C(=O)N[C@H](C(=O)N[C@H](C(=O)O)c4cc(O)cc(O)c4-c4cc3ccc4O)[C@H](O)c3ccc(c(Cl)c3)Oc3cc2cc(c3O[C@@H]2O[C@H](CO)[C@@H](O)[C@H](O)[C@H]2O[C@H]2C[C@](C)(N)[C@H](O)[C@H](C)O2)Oc2ccc(cc2Cl)[C@H]1O` [VANCOMYCIN HYDROCHLORIDE], the MIC80 entry with Klebsiella pneumoniae [23], with Acinetobacter baumannii [24], in the test with Pseudomonas aeruginosa [25], in the test on Pseudomonas aeruginosa [26], in the test on Escherichia coli [27] and in the test on Acinetobacter baumannii [28] was “inactive” throughout. The MIC80 entry with Klebsiella pneumoniae [29] and with Escherichia coli [30] was “inactive” each time. Also, the MIC80 came out at 0.39 µM against Staphylococcus aureus [19], 13 µM against Enterococcus faecalis [20], 0.39 µM with Staphylococcus aureus [21] and 13 µM with Enterococcus faecalis [22].
